PubChem BioAssay AID2300 (The Scripps Research Institute Molecular Screening Center, 2010)
Hit rate of the full screen: of about 320,000 compounds, about 380 (0.12%) were called active.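 The calls were made as follows: active = percent inhibition above the cutoff of mean plus 3 SD of all tested compounds, set per screening campaign (cut at about 20% in these data); inactive = the rest.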 This excerpt belongs to a sample that is enriched for actives.

biological target: Photoreceptor-specific nuclear receptor (Homo sapiens) (UniProt Q9Y5X4); assay: disruption of NR2E3 corepressor interaction – biochemical, TR-FRET, GST-NR2E3, biotin-RetCOR, NR2E3 agonist project, primary screen (AID 2300); settings: 1536-well, at 4.78 µM, stronger effect = higher value;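 also: 0% = DMSO wells and 100% = biotin wells as full block of FRET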
Procedure, shortened: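 Assay system: NR2E3–RetCOR corepressor complex. Quantity: 1.35 nM GST-NR2E3. Buffer or medium: pH 7.5 Tris-based buffer. Reagent: biotinylated RetCOR corepressor at 7 nM final. Schedule: 5 h at 4 °C. Detection: TR-FRET, emission read at 617 and 671 nm. Replicates: one well per compound, singlicate testing.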

Photoreceptor-specific nuclear receptor (Homo sapiens), sequence (Q9Y5X4 whole entry, looked up): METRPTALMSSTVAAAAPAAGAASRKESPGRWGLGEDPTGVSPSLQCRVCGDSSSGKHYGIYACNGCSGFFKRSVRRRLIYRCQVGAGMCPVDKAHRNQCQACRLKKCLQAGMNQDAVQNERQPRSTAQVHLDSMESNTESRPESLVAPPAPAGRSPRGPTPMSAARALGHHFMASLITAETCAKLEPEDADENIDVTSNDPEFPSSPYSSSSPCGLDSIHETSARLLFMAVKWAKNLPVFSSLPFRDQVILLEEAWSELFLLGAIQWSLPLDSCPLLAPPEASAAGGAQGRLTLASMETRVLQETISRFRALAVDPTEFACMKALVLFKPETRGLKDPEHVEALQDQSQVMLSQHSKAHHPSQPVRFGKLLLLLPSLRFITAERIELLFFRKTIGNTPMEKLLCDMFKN

Inhibition of corepressor binding, inactive:
COc1ccc2oc(C(=O)N(CC(C)C)C3CCS(=O)(=O)C3)c(C)c2c1 (stereo unspecified) 3.14%, CCC[C@H]1CCCC/C=C\CCCC(=O)OCCN1C(=O)OC(C)(C)C -1.54%, COc1ccc(N2CCN(C(=O)C3CCN(S(=O)(=O)c4ccc(C)cc4)CC3)CC2)cc1 6.37%, COc1cc(OC)c(C(=O)N2CCCC2)cc1OC 2.23%, COc1cccc(-n2cc(C(=O)O)c3ccccc3c2=O)c1 3.78%, CCOC(=O)c1c(NC(=O)CSc2nnc(CNc3ccc(C)cc3C)o2)sc(C)c1C -0.79%, COc1ccc(C2c3[nH]c4ccccc4c3CCN2CCCn2cccn2)cc1C (stereo unspecified) 1.77%, OC(c1ccccc1)c1nccn1Cc1ccccc1 (stereo unspecified) -1.45%, Cc1ccc(C(=O)N/C(=C/c2ccc(-c3cccc([N+](=O)[O-])c3)o2)C(=O)NCCCN(C)C)cc1 -3.84%, CCOc1ccc(NC(=O)N2CC=C(n3c(=O)[nH]c4ccccc43)CC2)cc1 1.76%, O=C(COC(=O)c1ccc(F)cc1F)Nc1ncccn1 8.41%, O=C(COC(=O)Cc1ccc(Br)cc1)Nc1c(F)c(F)c(F)c(F)c1F -1.39%, O=C(NNC(=O)C1CCC1)c1ccccc1 3.19%, CC(C)CCNc1nc(N2CCCC2)c2c(c1C#N)CCN(C)C2 -2.99%, O=C(COC(=O)c1ccccc1SCC(=O)NC1CCCCC1)NC1CCCCC1 -5.62%, C/C(=N/O)c1ccc(N2C(=O)C3C4C=CC(C3C2=O)C2C3C(=O)N(c5ccc(/C(C)=N/O)cc5)C(=O)C3C42)cc1 (stereo unspecified) -3.35%, CN(c1ccccc1)S(=O)(=O)c1cccc(NC(=O)Cc2ccc(Cl)cc2)c1 4.43%, CCOc1ccc(OCC)c(NC(=O)C(NS(=O)(=O)c2ccc3c(c2)oc(=O)n3C)C(C)C)c1 (stereo unspecified) 5.32%, O=C(N[C@@H](Cc1ccccc1)C(=O)OCc1ccccc1)c1nc[nH]c1C(=O)NC1CCNCC1 1.4%, CC(=O)c1cccc(NC(=O)CN2C(=O)c3cccnc3Oc3ccc(Cl)cc32)c1 1.24%, CC(C)(C)NC(=O)/C(=C/c1cccnc1)NC(=O)c1ccco1 -5.01%, O=c1cnnc(Nc2ccccc2F)[nH]1 3.47%, CC(=O)N=c1ncn(CC(COC(C)=O)OC(C)=O)c2nc[nH]c12 (stereo unspecified) 0.37%, Cc1csc(Nc2ccc(Cl)cc2)[n+]1-c1ccc(Cl)cc1 -0.2%

Inhibition of corepressor binding, active:
CCOC(=O)c1ccc(NC(=S)N2CCN(c3ccccn3)CC2)cc1 43.1%, COc1cccc(-n2c(=S)[nH]c3c(oc4ccccc43)c2=O)c1 29.2%
